Rev-erbA mod: Rev-erb alpha (human) modulation; P20393; Rev-erbα–FITC-DNA binding, fluorescence polarization, 90 min; activity, % at 10 µM; hit rate 0.79% among 370,000; AID 1259318;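 active = activity above about 14%, limit read from the data; passing the limit was not always enough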;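 also: 0% = DMSO wells with 35 nM protein and 100% = DMSO wells with 750 nM protein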
Target sequence (P20393 whole entry, looked up): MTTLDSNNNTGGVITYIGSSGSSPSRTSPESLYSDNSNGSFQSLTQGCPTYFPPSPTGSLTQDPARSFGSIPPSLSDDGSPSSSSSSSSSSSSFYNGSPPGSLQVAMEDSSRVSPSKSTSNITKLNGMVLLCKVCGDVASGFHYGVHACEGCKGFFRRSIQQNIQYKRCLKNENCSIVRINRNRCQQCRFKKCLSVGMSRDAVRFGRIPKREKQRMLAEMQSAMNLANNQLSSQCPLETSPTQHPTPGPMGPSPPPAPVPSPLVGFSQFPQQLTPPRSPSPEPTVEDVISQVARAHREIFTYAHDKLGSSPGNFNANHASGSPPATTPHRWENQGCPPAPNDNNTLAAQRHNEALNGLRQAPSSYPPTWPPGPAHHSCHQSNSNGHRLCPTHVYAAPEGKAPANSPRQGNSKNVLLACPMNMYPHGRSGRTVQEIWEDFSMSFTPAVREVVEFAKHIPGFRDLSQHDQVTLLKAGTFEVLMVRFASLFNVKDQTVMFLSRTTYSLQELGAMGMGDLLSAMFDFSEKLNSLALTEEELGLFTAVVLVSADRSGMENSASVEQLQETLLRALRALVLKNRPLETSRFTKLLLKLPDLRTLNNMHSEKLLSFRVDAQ
MC4R antagonist: human MC4R antagonism in cAMP assay; P32245; MC4R-expressing cells, MTII-stimulated cAMP, LANCE TR-FRET; inhibition, % at 6.5 µM; hit rate 0.48% among 360,000; AID 540295;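 active = inhibition above its plate's cutoff, the mean of tested wells on that plate plus 3 SD, cut at about 29% in these data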;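 also: 0% = Melanotan II alone and 100% = Melanotan II plus saturating MCL0020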
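Material – human MC4R-expressing U2OS cells · Repeats – no replicates · Detection – TR-FRET with Eu-cAMP and labeled anti-cAMP, 671 nm · Times – compound 30 min, challenge 1 h, detection 1 h · Compound – single nominal compound dose of 6.5 µM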
MC4R barr agon: agonists of human melanocortin 4 receptor (MC4R) beta-arrestin; P32245; U2OS MC4R beta-arrestin complementation, luminescence; percent of melanotan II response, DMSO zero; activation, % at 8.9 µM; hit rate 0.98% among 360,000;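 active = activation above a per-plate cutoff, the mean activation of sample wells on that plate plus 3 SD, cut at about 8% in these data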
NR2E3 ag-1: activates human NR2E3 receptor; Q9Y5X4; CHO-S Gal4-NCOR/VP16-NR2E3 two-hybrid, luciferase; inhibition of corepressor binding, % at 3.98 µM; hit rate 0.35% among 360,000; AID 602229;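 active = inhibition above the mean of all tested compounds plus 3 SD, cut at about 70% in these data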;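 also: 0% = DMSO with NR2E3 transfected cells and 100% = cells lacking NR2E3 construct; higher means lower luciferase signal from less NR2E3 corepressor binding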
NR2E3 ag-2: NR2E3 (human) agonism | Q9Y5X4 | AID 2300 | inhibition of corepressor binding, % at 4.78 µM | hit rate 0.12% among 320,000 | GST-NR2E3/biotin-RetCOR TR-FRET, 1536-well;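 active = percent inhibition above the cutoff of mean plus 3 SD of all tested compounds, set per screening campaign, cut at about 20% in these data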;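 also: 0% = DMSO wells and 100% = biotin wells as full block of FRET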
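Material – GST-tagged NR2E3 plus biotinylated RetCOR corepressor · Quantity – NR2E3 fusion 1.35 nM · Times – 5 h incubation at 4 °C · Medium – pH 7.5 Tris-based buffer · Technique – TR-FRET, Eu(K)-anti-GST donor, streptavidin-D2 acceptor, ex 340, em 617/671 nm · Benchmarks – high control biotin, low control 0.6% DMSO · Format – 1536-well plates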
PG9 Ab binder: small molecules binding HIV-1 gp120 antibody PG9 | TR-FRET gp120-PG9 antibody binding | inhibition, % at 6.7 µM | hit rate 0.43% among 360,000; in the data active = inhibition above about 8.5%
MC4R barr conf: human MC4R beta-arrestin agonism confirmation. shares compounds with MC4R barr agon. U2OS MC4R beta-arrestin recruitment, luminescence; scaled DMSO 0%, Melanotan II 100%. activation, % at 8.9 µM. hit rate 31% among 2,400. AID 602192;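 active = mean activation across replicates above the hit cutoff set in the earlier primary screen, cut at about 8% in these data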
MOR-DOR barr ag: counter-screen for MC4R agonists: agonists of mu-delta opioid heterodimer | hit rate 5.8% among 2,400 | AID 602194 | shares compounds with MC4R barr agon | activation, % at 9.2 µM | U2OS PathHunter beta-arrestin, beta-gal luminescence; percent of deltorphin B response, DMSO zero;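 active = mean activation across replicates exceeds the hit threshold derived in the earlier primary screen, cut at about 18% in these data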;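 also: 100% = deltorphin B at 0.9 µM final and 0% = DMSO alone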
* hit, by the source's call; / = not tested or not shown. Rows were chosen to be rich in hits. Some 2.7% of all compounds tested hit in one or more screens of this group.

SMILES	Rev-erbA mod	MC4R antagonist	MC4R barr agon	NR2E3 ag-1	NR2E3 ag-2	PG9 Ab binder	MC4R barr conf	MOR-DOR barr ag
COc1cc(/C=N/Nc2ccccc2[N+](=O)[O-])cc(OC)c1O	6	-12	10.0*	-47	-1	-4	-4	6
COC(=O)c1ccc(C(=O)Nc2nc3cc(N)c(C)cc3s2)cc1	0	-1	11*	-24	-1	-1	0	2
Cc1ccc(OCC(=O)Oc2c(C)cccc2C)cc1	4	14	4	-29	1	-1	/	/
Cc1ccccc1CNc1ccc(C(CC(N)=O)NC(=O)c2ccc(Br)cc2)cc1[N+](=O)[O-] (centres undefined)	-2	1	16*	8	6	0	1	2
Cc1ccc(Cn2ccc(NC(=O)c3cc(-c4ccccc4)on3)n2)cc1	-5	6	11*	15	7	-2	-4	3
C=CCN1C(=O)c2ccc(C(=O)N3CCC(C(N)=O)CC3)cc2C1=O	5	8	2	7	3	0	/	/
COc1ccccc1OCC(=O)Nc1cccc(-c2nc3ccccc3o2)c1	2	9	15*	-131	2	1	5	3
Cc1ccc(NC(=O)/C(C#N)=C/c2ccc(C)s2)c(C)c1	6	10	18*	-37	0	1	1	4
C=CCSc1nc2c(c(=O)[nH]c(=O)n2C)n1Cc1ccc(C)cc1	9	-42	14*	-5	6	-1	1	6
Cc1cc(NC(=O)c2cccs2)n(-c2nc3ccccc3[nH]2)n1	6	4	12*	-5	1	-2	-1	2
CN1CCN(C(=O)C2CCN(S(=O)(=O)c3ccc(F)cc3)CC2)CC1	0	-1	-1	-17	3	-1	/	/
Cc1ccc(NC(=O)C(=O)NCCOc2ccccc2Cl)cc1	0	1	12*	-3	-2	2	9.8*	4
O=C(N1CCCCCC1)N1CCN(S(=O)(=O)N2CCOCC2)CC1	-1	11	-1	-12	-2	0	/	/
COC(=O)[C@H](CC(C)C)NC(=O)Nc1ccc(S(N)(=O)=O)cc1	-5	0	0	16	1	1	/	/
N#Cc1c(NC(=O)CSc2ncccn2)oc(-c2ccccc2)c1-c1ccccc1	3	4	-1	-18	-6	-1	/	/
Cc1ccc(/C=C(\C#N)C(=O)Nc2c(C)cccc2C)s1	0	12	-1	-58	0	-1	/	/
Cc1nnc(NC(=O)c2oc3ccccc3c2C)s1	-4	-6	-2	-125	6	0	/	/
Cc1ccccc1Cn1c2ccccc2c2cnn(CC(=O)N3CCN(c4ccccc4)CC3)c(=O)c21	3	7	0	-15	/	3	/	/
CCn1cc(C(=O)NCc2cccc(C(F)(F)F)c2)c(=O)c2ccc(C)nc21	-2	3	14*	-6	2	-2	2	4
COc1ccc(OCC(=O)Nc2cc3oc4ccccc4c3cc2OC)cc1	/	-7	38*	5	0	/	12*	14
CCC(=O)Nc1cccc(-c2nc3ccccc3o2)c1	-1	-5	-2	-86	2	1	/	/
CCOc1ccc(C(Nc2ccc(C)cc2)P2(=O)OCC(C)(C)CO2)cc1 (centres undefined)	-7	3	-2	10	0	-1	/	/
C/C(=N\NC(=O)Cn1c(-c2ccccn2)nc2ccccc21)c1cccc(O)c1	3	13	-2	-4	-3	-1	/	/
Cc1cccc(C)c1OCC(=O)Nc1cccc(-c2nnc(-c3ccccc3)o2)c1	-1	17	0	-114	1	-2	/	/
NC(=O)CC(NC(=O)c1ccccc1)c1ccc(NCc2ccc(F)c(F)c2)c([N+](=O)[O-])c1 (centres undefined)	7	4	-1	-6	2	1	/	/
SMILES	Rev-erbA mod	MC4R antagonist	MC4R barr agon	NR2E3 ag-1	NR2E3 ag-2	PG9 Ab binder	MC4R barr conf	MOR-DOR barr ag
S=C(Nc1ccc(Cl)c(Cl)c1)N1CCN(c2ccccn2)CC1	8	27	15*	-14	4	2	2	7
COc1cc2c(cc1NC(=O)Nc1ccc(F)cc1)oc1ccccc12	8	-4	11*	5	-2	2	1	3
COc1cc(/C=C/C(=O)OCC(=O)Nc2c(C)n(C)n(-c3ccccc3)c2=O)ccc1OCC#N	-1	3	-3	-6	3	3	/	/
CCCn1c(-c2ccccc2)cc(SC)c(C#N)c1=O	10	-8	-2	-1	2	1	/	/
O=C(CSc1ccc(F)cc1)Nc1ccc(C2SCCS2)cc1	-6	11	10*	-81	3	-1	0	2
COc1ccc(C(=O)Nc2cccc(-c3cc4ccccc4oc3=O)c2)cc1[N+](=O)[O-]	0	-1	13*	1	5	0	0	3
Fc1ccc(Cn2c(-c3cscn3)nc3ccccc32)c(Cl)c1	16	4	9.7*	-10	-2	7	3	8
CN(C)c1ccc(/C=C(\C#N)C(=O)c2ccccc2)cc1	11	11	19*	-24	-1	-3	-1	2
COc1cc2c(cc1NC(=O)Nc1cccc(C)c1)oc1ccccc12	10	6	11*	-15	-1	0	2	2
Cc1cc(NC(=O)CSc2nc3c(c(=O)n(C)c(=O)n3C)n2C(C)C)no1	1	-26	16*	0	3	0	0	2
COc1ccc(OCC(=O)NNC(=O)Nc2cccc(Cl)c2)cc1	0	10	-1	29	/	-1	/	/
CCc1ccc(NC(=O)C(=O)NCCOc2ccccc2Cl)cc1	-4	-4	21*	-1	-4	0	6	3
Cc1ccc(Cn2ccc(NC(=O)c3cc(-c4ccc(Br)cc4)on3)n2)cc1	2	1	0	9	4	-4	/	/
CCC(C)NC(=O)CCc1nnc2ccc(N3CCC(C)CC3)nn12 (centres undefined)	0	4	0	-4	-1	-1	/	/
COc1ccc(/C=N\NS(=O)(=O)c2ccc(Cl)cc2)cc1COc1ccccc1[N+](=O)[O-]	5	9	18*	-33	0	-2	10*	6

Bioassay records (PubChem)
